Consider six molecules from ChEMBL document CHEMBL1141285, “Antimicrobial compounds from the Australian desert plant Eremophila neglecta” (2007).

What is called MIC is the least concentration at which growth counts as inhibited. What is called MBC is the smallest concentration meeting the test's criterion for killing. Low readings indicate greater bactericidal potency, high ones weaker bactericidal potency.

≈ marks a conversion by molar mass, not a printed value. Calls of active or inactive are those of the source.

Assay [1] relates to Staphylococcus aureus. In words: Antimicrobial activity against Staphylococcus aureus ATCC 29213 by broth microdilution method. The format is functional. The gist of the method:
(§1)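 Broth microdilution in cation-adjusted MH II broth with 2% DMSO in the 2-fold serial dilutions (final 1% v/v), done in duplicate. Bacteria grown on 5% sheep blood agar at 37 °C. Final inoculum 5 × 10^5 CFU/mL. Plates shaken 10 min, then incubated overnight at 37 °C. MIC is the lowest concentration with no growth in both duplicate wells.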
A general note: In broth dilution the organism is exposed to a series of concentrations in liquid medium.

Another assay has as its system Streptococcus pneumoniae. As to the kind of experiment: Antimicrobial activity against Streptococcus pneumoniae ATCC 49619 by broth microdilution method. The class given is functional. The gist of the method: (§2)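 Broth microdilution in brain heart infusion broth with 2% DMSO in the 2-fold serial dilutions (final 1% v/v), done in duplicate. Final inoculum 5 × 10^5 CFU/mL. Plates shaken 10 min, then incubated overnight at 37 °C with 5% CO2. MIC is the lowest concentration with no growth in both duplicate wells.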

The subject of another assay is Salmonella typhimurium. As to the kind of experiment: Antimicrobial activity against Salmonella Typhimurium ATCC 13311 at 621.5 uM by broth microdilution method. The format is functional, organism-based. The following applies: Salmonella enterica subsp. enterica serovar Typhimurium.
The subject of a further assay is Pseudomonas aeruginosa. As to the kind of experiment: Antimicrobial activity against Pseudomonas aeruginosa ATCC 27853 at 621.5 uM by broth microdilution method. The format is functional, organism-based.
Assay [2] relates to Staphylococcus aureus. As to the kind of experiment: Antimicrobial activity against Staphylococcus aureus ATCC 25923 by broth microdilution method. The class given is functional. The gist of the method:
as §1

For the next assay, the system named is Escherichia coli. In words: Antimicrobial activity against Escherichia coli ATCC 25922 at 621.5 uM by broth microdilution method. The format is functional, organism-based.
For another assay, the system named is Streptococcus pyogenes. In words: Antimicrobial activity against Streptococcus pyogenes ATCC 10389 by broth microdilution method. The class given is functional. The gist of the method: as §2
Assay [3] relates to Staphylococcus aureus. In words: Antimicrobial activity against Staphylococcus aureus ATCC 29213 at 621.5 uM by broth microdilution method. The class given is functional, organism-based.
For assay [4], the system named is Staphylococcus aureus. In words: Antimicrobial activity against Staphylococcus aureus ATCC 29213 by broth microdilution method.

Regarding GENTAMICIN, the lowest concentration to inhibit growth with Staphylococcus aureus [1] (MIC) was 1 µM.
Regarding `CC(C)=CCC[C@H](C)[C@@H]1CC[C@@H](C)c2c(O)cc(C(=O)O)cc21`, the MBC against Streptococcus pneumoniae amounted to 49.3 µM (≈ 15.6 µg/mL); in the assay with Staphylococcus aureus [2] it was 99 µM (≈ 31.3 µg/mL); against Staphylococcus aureus [1] it was 49.3 µM (≈ 15.6 µg/mL); in the assay with Streptococcus pyogenes it was 99 µM (≈ 31.3 µg/mL). Further, the MIC with Streptococcus pneumoniae turned out to be 24.7 µM (≈ 7.82 µg/mL); in the assay on Staphylococcus aureus [2], 49.3 µM (≈ 15.6 µg/mL); with Staphylococcus aureus [1], 49.3 µM (≈ 15.6 µg/mL); in the assay on Streptococcus pyogenes, 24.7 µM (≈ 7.82 µg/mL). Besides, the outcome with Salmonella typhimurium, in the assay with Pseudomonas aeruginosa and in the assay on Escherichia coli was inactive.
With `CC(C)=CCC[C@H](C)[C@@H]1CC[C@@H](C)c2c(O)cc(CO)cc21`, the MBC amounted to 12.9 µM (≈ 3.9 µg/mL) with Streptococcus pneumoniae, 25.8 µM (≈ 7.8 µg/mL) in the assay with Staphylococcus aureus [2], 25.8 µM (≈ 7.8 µg/mL) with Staphylococcus aureus [1] and 12.9 µM (≈ 3.9 µg/mL) in the assay on Streptococcus pyogenes. The MIC against Streptococcus pneumoniae was 12.9 µM (≈ 3.9 µg/mL); against Staphylococcus aureus [2] it was 25.8 µM (≈ 7.8 µg/mL); with Staphylococcus aureus [1] it was 25.8 µM (≈ 7.8 µg/mL); with Streptococcus pyogenes it was 12.9 µM (≈ 3.9 µg/mL). Also, the outcome in the assay with Salmonella typhimurium, in the assay on Pseudomonas aeruginosa and with Escherichia coli was inactive.
Turning to `CC(C)=CCCC1=COC2=C(C)C(=O)C(=O)c3c(C)ccc1c32`, the MBC with Streptococcus pneumoniae was determined as 12.7 µM (≈ 3.92 µg/mL); in the assay with Staphylococcus aureus [2], 50.6 µM (≈ 15.6 µg/mL); against Staphylococcus aureus [1], 203 µM (≈ 62.6 µg/mL); in the assay with Streptococcus pyogenes it was 203 µM (≈ 62.6 µg/mL). Further, the MIC in the assay with Streptococcus pneumoniae stood at 6.5 µM (≈ 2 µg/mL); against Staphylococcus aureus [2], 25.3 µM (≈ 7.8 µg/mL); against Staphylococcus aureus [1] it was 25.3 µM (≈ 7.8 µg/mL); against Streptococcus pyogenes, 102 µM (≈ 31.3 µg/mL). For the same molecule, the result in the assay on Salmonella typhimurium, in the assay on Pseudomonas aeruginosa and with Escherichia coli was inactive.
For the molecule `CC(=O)OCc1cc(O)c2c(c1)[C@H]([C@@H](C)CCC=C(C)C)C[C@H](OC(C)=O)[C@H]2C`, in the assay with Staphylococcus aureus [3], the outcome was inactive.
`CN[C@H](CC(C)C)C(=O)N[C@H]1C(=O)N[C@@H](CC(N)=O)C(=O)N[C@H]2C(=O)N[C@H]3C(=O)N[C@H](C(=O)N[C@H](C(=O)O)c4cc(O)cc(O)c4-c4cc3ccc4O)[C@H](O)c3ccc(c(Cl)c3)Oc3cc2cc(c3O[C@@H]2O[C@H](CO)[C@@H](O)[C@H](O)[C@H]2O[C@H]2C[C@](C)(N)[C@H](O)[C@H](C)O2)Oc2ccc(cc2Cl)[C@H]1O` [VANCOMYCIN]: in the assay on Staphylococcus aureus [4], 0.7 µM (≈ 1.01 µg/mL) was the least that counted as inhibitory (MIC).
